Sampled rows, rich in hits. Any-hit rate of the full collection: about 3.7%.
Kir21 inh – blocks the mouse Kir2.1 inward-rectifier potassium channel; HEK293-Kir2.1, FluxOR thallium flux fluorescence; stronger effect = lower value; B-score at 10 µM; hit rate 0.85% among 310,000;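 active = fluorescence ratio B-score at or below minus 3 SD of library scores, with starting-brightness B-score within 2 SD, cut at about -4.2 in these data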;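 note: channel flux triggered by added potassium and thallium sulfate stimulus; B-score of peak minus minimum fluorescence over baseline after thallium stimulus; more negative B-score means stronger Kir2.1 block with less thallium influx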
KCNQ1 block – inhibitors of human KCNQ1 potassium channel; P51787; CHO-K1 KCNQ1, FluxOR thallium flux fluorescence; stronger effect = higher value; B-score at 10 µM; hit rate 1.3% among 310,000; AID 2642;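 active = compounds whose thallium flux B-score, printed positive for inhibition, exceeds three library SD while starting fluorescence stays within three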;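 note: channel opened by potassium depolarization with thallium stimulus after 20 min compound exposure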
KCNK3 block – human KCNK3 channel inhibition, primary screen. CHO-KCNK3 thallium flux, FluxOR fluorescence; stronger effect = lower value. hit rate 0.84% among 340,000. B-score at 10 µM. O14649. AID 602410;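 active = B-score under library mean minus 4 SD, starting fluorescence ratio at most library mean plus 5 SD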;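 note: more negative B-score means stronger inhibition of thallium flux through KCNK3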
Target sequence (O14649 whole entry, looked up): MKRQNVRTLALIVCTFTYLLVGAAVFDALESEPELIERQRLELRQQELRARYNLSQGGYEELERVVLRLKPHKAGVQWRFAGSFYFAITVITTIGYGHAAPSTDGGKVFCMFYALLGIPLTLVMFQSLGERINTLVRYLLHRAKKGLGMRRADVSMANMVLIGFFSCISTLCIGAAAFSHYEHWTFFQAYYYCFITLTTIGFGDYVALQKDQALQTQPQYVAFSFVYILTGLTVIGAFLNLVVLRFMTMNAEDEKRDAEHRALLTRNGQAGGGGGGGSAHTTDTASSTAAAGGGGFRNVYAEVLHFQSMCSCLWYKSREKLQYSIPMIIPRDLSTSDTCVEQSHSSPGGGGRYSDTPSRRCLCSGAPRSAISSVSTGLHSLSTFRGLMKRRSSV
KCNK9 block – human KCNK9 channel inhibition | B-score at 10 µM | hit rate 1.2% among 310,000 | HEK293 KCNK9, FluxOR thallium flux fluorescence; stronger effect = lower value | Q9NPC2 | AID 488922;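 active = ratio B-score over 3 SD below the library mean, with starting fluorescence within 5 SD of its mean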;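 note: negative B-score means less thallium flux so channel inhibition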
KCNQ1 pot – human KCNQ1 channel potentiation or activation. hit rate 0.35% among 310,000. CHO-K1 KCNQ1, thallium flux FluxOR fluorescence; stronger effect = higher value. B-score at 10 µM. P51787;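 active = fluorescence ratio B-score, a plate-corrected score, at least three library SD, with initial intensity B-score within 5 SD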
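System: CHO-K1 cells stably expressing KCNQ1 / Medium: assay buffer for compound exposure, DMSO matched across wells / Reagent: thallium- and potassium-containing depolarizing buffer / Compound: one concentration, matched DMSO / Incubation: 20 min compound pretreatment at room temperature / Measured by: kinetic FluxOR fluorescence, 10 s baseline plus 110 s post-stimulus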
hERG rescue – compounds protecting human hERG from proarrhythmic drug block; CHO-hERG, FluxOR thallium flux, dofetilide IC70 present; activation (rescue from dofetilide block), less the hit threshold, % at 10 µM; hit rate 0.51% among 310,000;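 active = activation above the mean of controls blocked by dofetilide plus 5 SD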;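 note: thallium influx through hERG after potassium depolarization seen as dye fluorescence rise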
KCNK9 block conf – confirmation of human KCNK9 potassium channel inhibitors. shares compounds with KCNK9 block. AID 492992. HEK293 KCNK9 cells, FluxOR thallium flux fluorescence. inhibition, % at 10 µM. hit rate 43% among 4,900;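 active = thallium signal inhibited by more than 5 SD of the compound-free buffer control wells, on both duplicate plates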;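 note: 0% = assay buffer control wells without compound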
Kir21 sel – mouse Kir2.1 off-target activity of KCNK9 modulators; shares compounds with KCNK9 block; Kir2.1 cells, FluxOR thallium flux fluorescence; inhibition, % at 10 µM; hit rate 4% among 4,900;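 active = thallium signal drop more than 5 SD beyond the mean of the no-compound control wells, seen in both duplicate plates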;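 note: signal is fluorescence rise after thallium addition divided by baseline fluorescence; plate controls were assay buffer only for no effect and full block by chlorpromazine control for full effect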
KCNK9 uninduced – non-induced cell nonspecific activity of KCNK9 modulators; inhibition, % at 10 µM; hit rate 40% among 4,900; non-induced KCNK9-HEK293, FluxOR thallium flux; shares compounds with KCNK9 block;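 active = thallium signal drop beyond 5 SD of the untreated control mean, on both duplicate plates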;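 note: plate controls were buffer only IC0 wells for no effect and SID17386958 at its maximal inhibitory level for full effect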
Numbers without * were called inactive; i = inactive; x = no result given.

SMILES | Kir21 inh | KCNQ1 block | KCNK3 block | KCNK9 block | KCNQ1 pot | hERG rescue | KCNK9 block conf | Kir21 sel | KCNK9 uninduced
N#Cc1cc(-c2ccc(Cl)cc2)cn(Cc2c(Cl)cccc2Cl)c1=O | -0.15 | i | i | i | i | -8.5 | x | x | x
CC1=C(C(=O)OCc2ccccc2)C(c2ccccc2Cl)NC(=O)N1C (stereo not given) | -3.43 | i | i | i | i | -8.3 | x | x | x
O=C1NC(=O)/C(=C/c2ccc(N3CCOCC3)o2)N1 | 0.96 | i | i | i | i | -6.3 | x | x | x
CCOC(=O)C1=C(c2ccccc2)NC(=O)N(C(C)=O)C1c1cccc([N+](=O)[O-])c1 (stereo not given) | 1.03 | i | i | i | i | -1.2 | x | x | x
CC(C)C(C)(C#N)NC(=O)CSc1nnc(-c2ccccc2)o1 (stereo not given) | -0.02 | i | i | i | i | -5.9 | x | x | x
O=C(COC(=O)/C(=C/c1cccs1)c1cccs1)NC(c1ccccc1)c1ccccc1 | -1.12 | i | i | -9.11* | i | -10.3 | 45.5%* | i | i
COc1cc(OC)cc(C(=O)NNC(=O)c2ccc(S(=O)(=O)N3CC(C)OC(C)C3)cc2)c1 (stereo not given) | 0.04 | i | i | i | i | -8.6 | x | x | x
CCOC(=O)c1csc(COc2ccc(OC)cc2)n1 | 0.16 | i | i | i | i | -5.6 | x | x | x
O=C1C2C3C=CC(C2C(=O)N1CCO)C1C(=O)N(CCO)C(=O)C31 (stereo not given) | -0.61 | i | i | i | i | -8.4 | x | x | x
CC1CCCCC1NC(=O)c1cccc(S(=O)(=O)N2CCN(Cc3ccccc3)CC2)c1 (stereo not given) | 1.04 | i | i | i | i | -11.8 | i | i | i
CCC(=O)c1ccccc1OCCN1C(=O)NC(C)(C)C1=O | -1.39 | i | i | i | i | -9.6 | x | x | x
Oc1ccc(Br)cc1CNc1cccc2cccnc12 | 0.02 | i | i | -12.8* | i | -10.9 | 52.5%* | i | 40.0%*
COc1ccccc1CNC(=O)C(NS(=O)(=O)c1cccc2nsnc12)C(C)C (stereo not given) | -0.07 | i | i | i | i | -12.1 | x | x | x
CC(C)CC(=O)Nc1nnc(SCC(=O)NCC2CCCO2)s1 (stereo not given) | -0.06 | i | i | i | i | -7.4 | x | x | x
Cc1cc(C)c(C#N)c(SCC(=O)N(C)C2CCCCC2)n1 | -0.22 | i | i | i | i | -11.1 | x | x | x
CC1CN(S(=O)(=O)c2cccc(C(=O)N(CCc3ccccc3)Cc3ccccc3)c2)CC(C)O1 (stereo not given) | 0.79 | i | i | i | i | -7.7 | i | i | i
c1ccc(C2CCCN(Cc3nc(CC4CC4)no3)CC2)cc1 (stereo not given) | 1.87 | i | i | i | i | -11.8 | i | i | i
CCC(=O)CN(Cc1cc(OC)ccc1OC)S(=O)(=O)c1ccccc1Br | x | x | i | x | x | x | x | x | x
CCc1ccccc1N(C)S(=O)(=O)c1ccc2[nH]cc(C(=O)N3CCc4ccccc43)c(=O)c2c1 | 0.28 | i | i | -9.3* | i | -11.8 | i | i | 25.5%*
CC(=O)NNC(=O)c1[nH]c2ccc(Cl)cc2c1-c1ccccc1 | 0.74 | i | i | i | i | -0.8 | x | x | x
CCOC1(c2ccccc2)OC(=O)c2ccccc21 (stereo not given) | -1.29 | i | i | i | i | -2.8 | x | x | x
COc1ccc(CCC(=O)N2CCCC(Nc3ccc(OC)cc3)C2)cc1 (stereo not given) | -3.13 | i | i | i | i | -3.9 | i | i | i
COc1cccc2c1OCC(C(=O)Nc1nccs1)=C2 | 0.58 | i | i | i | i | -5.6 | x | x | x
O=C(O)C(c1ccccc1)N1C(=O)/C(=C\c2ccc(-c3ccccc3Cl)o2)SC1=S (stereo not given) | 3.8 | i | i | i | i | -12.4 | i | i | i
Cc1ccc(C(C)NC(=O)CSc2ccc(S(=O)(=O)N3CCOCC3)cn2)cc1C (stereo not given) | x | x | i | x | x | x | x | x | x
SMILES | Kir21 inh | KCNQ1 block | KCNK3 block | KCNK9 block | KCNQ1 pot | hERG rescue | KCNK9 block conf | Kir21 sel | KCNK9 uninduced
Cc1ccc2ccc[n+](Cc3ccccc3)c2c1 | -0.62 | i | i | i | i | -5.8 | x | x | x
O=C(NCc1ccccc1)c1onc(CSc2ccccc2)c1C(=O)NCc1ccccc1 | 0.15 | i | i | i | i | -8.3 | i | i | i
Cc1ccnc(NS(=O)(=O)c2ccc(-n3cccn3)cc2)c1 | -0.3 | i | i | i | i | -3.8 | x | x | x
CCCN1C(=O)/C(=C\c2ccncc2)SC1=Nc1ccccc1 | 0.58 | i | i | i | i | -12.0 | i | i | i
CCN(CC)CC#CCC(O)(c1ccccc1)c1ccccc1 | -1.67 | i | i | i | i | -19.7 | x | x | x
COc1ccc(C2Nc3cc(OC)ccc3-n3cccc32)cc1 (stereo not given) | 0.43 | i | i | i | i | -10.1 | i | i | i
COc1ccc(NC(=O)c2ccccc2-c2ccccc2C(=O)O)cc1 | 0.03 | i | i | i | i | -2.3 | x | x | x
CCN(CC(=O)Nc1ccc(NC(C)=O)cc1)C(=O)c1c(C)nn(Cc2ccc(C)cc2)c1Cl | x | x | i | x | x | x | x | x | x
OCCN1CCN(CCOc2cccc(Cl)c2)CC1 | -0.43 | i | i | i | i | -3.4 | i | i | i
CC(=O)N1c2c(cc(Br)cc2S(=O)(=O)NCc2cccnc2)CC1C (stereo not given) | 0.85 | i | i | i | i | -3.4 | x | x | x
C(=N\NC(=Nc1ccccc1)c1ccccn1)/c1ccccn1 | 1.01 | i | i | i | i | -3.3 | x | x | x
COc1cc(NC(=S)NCCC(c2ccccc2)c2ccccc2)c(OC)cc1Cl | -0.16 | i | i | i | i | -9.5 | x | x | x
CCOc1ccccc1N1CCN(C(=S)NC(=O)C23CC4CC(CC(C4)C2)C3)CC1 | -0.45 | i | i | i | i | -6.2 | x | x | x
Cc1cccc(C(=O)NNC(=O)C(=O)NC(C)(C)C)c1 | 0.81 | i | i | i | i | -2.2 | x | x | x

Bioassay records (PubChem BioAssay)
